From the RNAGym collection of RNA variant scans (doi:10.1126/science.aae0568)
Fewer inactive variants are shown than the library holds.

B1: tRNA (parent)
chain: GUUCCGUUGGCGUAAUGGUAACGCGUCUCCCUCCUAAGGAGAAGACUGCGGGUUCGAGUCCCGUACGGAACG

Variants of: B1
Assay: yeast fitness relative to wild type (ratio to wild type); higher = fitter; tRNA-Arg(CCU), competitive growth, 37 C, YPD
Procedure, shortened: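 The tRNA-Arg(CCU) gene variants were made by chemical synthesis with a 3% per-site mutation rate at 69 sites and inserted at the native genomic locus of Saccharomyces cerevisiae. After pooling, the strains were competed in YPD at 37°C for 24 hours in six parallel replicates. Gene amplicons from the start population and each end population were read by 100-nucleotide paired-end sequencing, and Darwinian fitness relative to wild type was taken from genotype frequency changes. Genotypes needed ≥ 100 starting reads, and estimates < 0.5 were set to 0.5.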

| Variant | yeast fitness |
| --- | --- |
| C29G A36U | 0.569 |
| C29G A36G | 0.548 |
| C29A C49G | 0.623 |
| C29A C31U A40U | ≤ 0.5 |
| C29G U32C C46U | ≤ 0.5 |
| C29A A45U U59C | 0.721 |
| C29G C33G A42C | 0.54 |
| C29G A70G | 0.548 |
| C29G A70C | 0.76 |
| C29G A70U | 0.682 |
| C29G C60G C61U | 0.52 |
| C29G C55A A65G | ≤ 0.5 |
| C29A C61G A70U | ≤ 0.5 |
| C29G C30G A57U A70G | 0.503 |
| C29G C34A C60A A69C | ≤ 0.5 |
| C29G A37U G52A | 0.546 |
| C29G U32G G38A U53C | 0.566 |
| C29G A36G C66G | ≤ 0.5 |
| C29A C33G C61U | 0.619 |
| C29A U32C U35A | ≤ 0.5 |
| C29G U32C C34U G56A | 0.667 |
| C29G C46G G48C C62U | ≤ 0.5 |
| C29A A57U C60G C62A | ≤ 0.5 |
| C29G C34U G63A G67A A69G | ≤ 0.5 |

| Variant | yeast fitness |
| --- | --- |
| C29G G44C A45U U47A | ≤ 0.5 |
| C29G A36G A43U C66A | ≤ 0.5 |
| C29G A65G C66A | ≤ 0.5 |
| C29G C33G U35G G44A | 0.628 |
| C29G C62A | 0.506 |
| C29G C62U | 0.721 |
| C29G C34U G38C C55A | ≤ 0.5 |
| C29G C49U U53C A57C C60G U64C G68U | ≤ 0.5 |
| C29A U32A A45C A65C | 0.651 |
| C29A C30U C49U | ≤ 0.5 |
| C29A C30A | 0.591 |
| C29G U32G G38A U53C A57U C62U | ≤ 0.5 |
| C29G U59C | 0.606 |
| C29G G58C A65C | ≤ 0.5 |
| C29U A36C G48A G50C | ≤ 0.5 |
| C29A C33U U47A | ≤ 0.5 |
| C29A A37U C49A | ≤ 0.5 |
| C29A G50C A70U | ≤ 0.5 |
| C29G A37C G58A | ≤ 0.5 |
| C29G C60G | 0.851 |
| C29G G38A A43U | 0.689 |
| C29G U32G G38A U53C C66U | ≤ 0.5 |
| C29G C34G C46A U53A C61U | 0.544 |
| C29G A45G A69C A70C | ≤ 0.5 |

| Variant | yeast fitness |
| --- | --- |
| C29A C34G A57C | ≤ 0.5 |
| C29G C33U A45U | ≤ 0.5 |
| C29A G48C | 0.613 |
| C29A G48A | 0.688 |
| C29G C61A C62U | ≤ 0.5 |
| C29G A40C A42C G58A | ≤ 0.5 |
| C29G G50C C55U | ≤ 0.5 |
| C29G A45C G52A | ≤ 0.5 |
| C29G C30G C34G C60A G67C | ≤ 0.5 |
| C29A A40G C55U | ≤ 0.5 |
| C29A A37G G58A | ≤ 0.5 |
| C29G C34A G39C | ≤ 0.5 |
| C29G C55G A57G | 0.593 |
| C29A C55G A65G | 0.57 |
| C29A G39C A57G C61U C66U | 0.561 |
| C29A U32C A42U C66A A69C | ≤ 0.5 |
| C29A G68C | 0.621 |
| C29A G68U | 0.721 |
| C29G C55A U64A A65C | ≤ 0.5 |
| C29A C62U G68A | ≤ 0.5 |
| C29G A42C | 0.685 |
| C29G A42U | 0.712 |
| C29G A42G | 0.694 |
| C29G C33G G52C | 0.579 |

| Variant | yeast fitness |
| --- | --- |
| C29G G56C C61A | 0.512 |
| C29A C34U G48C | ≤ 0.5 |
| C29G A43G U47A | ≤ 0.5 |
| C29G G63C A70U | ≤ 0.5 |
| C29A A42U C46A | 0.619 |
| C29G C66U | 0.648 |
| C29G C66A | 0.506 |
| C29A C30A G50A A70C | ≤ 0.5 |
| C29G G50A A65U | ≤ 0.5 |
| C29A U35C G50A | ≤ 0.5 |
| C29G C34A C60A | ≤ 0.5 |
| C29G C34A A37G C60A | ≤ 0.5 |
| C29G A37G G67C | 0.672 |
| C29G G48A A70U | ≤ 0.5 |
| C29A A42G A45U G50A C60A | ≤ 0.5 |
| C29A C30A G58A | ≤ 0.5 |
| C29A C46U A57G | ≤ 0.5 |
| C29G G39C A70U | 0.633 |
| C29A A43U | 0.585 |
| C29A A43G | 0.645 |
| C29A U32C C49A | ≤ 0.5 |
| C29A G56C | ≤ 0.5 |
| C29A G56A | 0.794 |
| C29G A36U C49U | 0.538 |

| Variant | yeast fitness |
| --- | --- |
| C29A C31G G51C C62G | ≤ 0.5 |
| C29G A57U C60A | ≤ 0.5 |
| C29A A45U | 0.524 |
| C29A A45G | 0.578 |
| C29G U47C C49G C60G | 0.648 |
| C29A A57C | 0.555 |
| C29A C62U U64C | 0.554 |
| C29A C30G G50C A65G | ≤ 0.5 |
| C29G C49G G50C A69U A70C | ≤ 0.5 |
| C29A C30U G58A | ≤ 0.5 |
| C29G C33G A43U | ≤ 0.5 |
| C29G A42G C46A A57C | ≤ 0.5 |
| C29G C31A C33G G41A A43G C61U | ≤ 0.5 |
| C29U A36C | 0.531 |
| C29A C31G G39A G48C | ≤ 0.5 |
| C29G C55U | ≤ 0.5 |
| C29G A36G A40U | ≤ 0.5 |
| C29A U47A G68C | ≤ 0.5 |
| C29A C30U U47C U64C | ≤ 0.5 |
| C29G C61G C66G | 0.558 |
| C29G A40U A43G C46G U64A | ≤ 0.5 |
| C29A U47C A57C U59A | ≤ 0.5 |
| C29G A45C | 0.614 |
| C29G G68A | 0.595 |

| Variant | yeast fitness |
| --- | --- |
| C29G A42C G56A | 0.601 |
| C29G U32C A36U C61G | ≤ 0.5 |
| C29A G58A | 0.653 |
| C29A U35C A40U | 0.639 |
| C29G A40U C55A G67C | ≤ 0.5 |
| C29G G50C | 0.607 |
| C29G C31U A37U | ≤ 0.5 |
| C29G U53A | 0.523 |
| C29G G48C | 0.563 |
| C29G G48A | 0.586 |
| C29U A36C C46U U53A | ≤ 0.5 |
| C29G A40U A65U | ≤ 0.5 |
| C29A C31G C55A G58A | 0.568 |
| C29G A43C G67C | 0.654 |
| C29G U54A | ≤ 0.5 |
| C29G U54G | 0.563 |
| C29A G41A A43C A70C | ≤ 0.5 |
| C29A A37G A57G G67C A69U | ≤ 0.5 |
| C29G C33U U47A G58A | ≤ 0.5 |
| C29G C46A U59C | 0.546 |
| C29G C55A U64C | ≤ 0.5 |
| C29G C33G G58C C62G | ≤ 0.5 |
| C29A C33A G51C C61U | ≤ 0.5 |
| C29G G56A C61A | 0.547 |

| Variant | yeast fitness |
| --- | --- |
| C29G G56A C61U | ≤ 0.5 |
| C29G C30G C49A | 0.839 |
| C29A C61G C66U A69U | ≤ 0.5 |
| C29A A42G G63A | ≤ 0.5 |
| C29A U35G C55G G68A A69C | ≤ 0.5 |
| C29G U32A | 0.501 |
| C29G U32C | 0.563 |
| C29G A40G G63A | ≤ 0.5 |
| C29A G38A | 0.764 |
| C29A C30A G58C C62U | 0.565 |
| C29A C33U C55G | 0.633 |
| C29G G56A | 0.632 |
| C29G C30G U32C A36U | 0.524 |
| C29A C30U U64C | ≤ 0.5 |
| C29G U32A C33U | ≤ 0.5 |
| C29G A45C A70G | 0.573 |
| C29A U64C | 0.632 |
| C29G G48C C49U C61A | ≤ 0.5 |
| C29G C30U C31G C49U G50C | ≤ 0.5 |
| C29G C31A G67A | 0.56 |
| C29A G39C | 0.817 |
| C29A C49U C62U | 0.562 |
| C29G U35A A36C A65G C66G | ≤ 0.5 |
